In data set [1] the test system is MV4-11. Briefly: Growth inhibition of human MV411 cells after 72 hrs by Celltiter-Glo luminescent cell viability assay. Type of data set: functional. Conditions: MV4-11, 72 h. A digest of the protocol: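 Anti-proliferative activity was tested in MV-4-11 cells. Each GI50 is the mean of at least two separate assay runs.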
In data set [2] the target is T1, Bromodomain-containing protein 4 (Homo sapiens, UniProt O60885). Briefly: Inhibition of His-epitope tagged BRD4 bromodomain 1 (44 to 168 residues) (unknown origin) using biotinylated K5,8,12,16 tetra-acetylated histone H4 (1 to 20 residues) peptide as substrate measured after 1 hr by Alphascreen assay. A digest of the protocol: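 Binding to the isolated BRD4 first bromodomain was measured by AlphaScreen. Each IC50 is the mean of at least two separate assay runs.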

A short description of data set [3]: Stability in mouse liver microsomes assessed as parent compound remaining after 30 mins. The conditions noted are these: read-out: Stability. It counts as ADME, microsome. The method, boiled down:
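Compound was incubated with mouse liver microsomes for 30 minutes. The read-out was the percent of compound remaining.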
On the technique in general: Liver microsomes are a subcellular fraction often used to study metabolism.

Data set [4] can be described thus: Half life in mouse plasma. Type of data set: ADME, cell-free. A digest of the protocol:
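Compound stability in mouse plasma, expressed as a half-life.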

The nature of data set [5]: Drug uptake in po dosed mouse plasma. It counts as ADME, organism-based. The conditions noted are these: in vivo.
Data set [6] in a line: Chemical stability of the compound in acid. It counts as physicochemical.
Data set [7] can be described thus: Toxicity in po dosed athymic Hsd:Foxn1nu mouse administered twice daily for 5 days. Type of data set: organism-based. The conditions noted are these: in vivo. A digest of the protocol: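 Tolerability study in athymic nude mice given repeat oral doses twice daily for five days. The value reported is the estimated maximum tolerated dose.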
In data set [8] the target is T1, Bromodomain-containing protein 4. The data set can be described thus: Inhibition of BRD4 in human MV411 cells assessed as reduction in MYC mRNA expression. Type of data set: cell-based.
In another data set the test system is Mus musculus. The data set can be described thus: Reduction in MYC mRNA level in tumor of athymic Hsd:Foxn1nu mouse xenografted with human MV411 cells at 12.5 mg/kg, po administered as single dose measured after 4 hrs by qRT-PCR analysis relative to control. It counts as functional. A digest of the protocol: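 Athymic nude mice bearing MV-4-11 xenografts received a single oral dose of 12.5 mg/kg. Tumor MYC levels were compared with those of vehicle-treated mice.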

The test system of data set [9] is MV4-11. Briefly: Antitumor activity against human MV411 cells xenografted in athymic Hsd:Foxn1nu mouse assessed as tumor growth inhibition at 12.5 mg/kg, po administered twice daily for 20 days measured weekly twice during compound dosing relative to control. The conditions noted are these: MV4-11, po, 480 h, read-out: TGI. Type of data set: functional. For orientation: In xenograft studies the graft and the host belong to different species.

The nature of data set [10]: Drug uptake in athymic Hsd:Foxn1nu mouse plasma assessed as unbound fraction at 5 mg/kg, po administered as single dose by mass spectrometric analysis. Type of data set: ADME, organism-based. The conditions noted are these: in vivo.

Each structure is given as a SMILES string.

Consider `CC(=O)N1c2ccc(-c3cnn(C4CNC4)c3)cc2N(C(=O)C2CC2)C[C@@H]1C`, for which the GI50 (commonly the concentration giving 50% growth inhibition) in the data set with MV4-11 [1] worked out at 0.27 µM. In addition, 0.06 µM corresponded to half-maximal inhibition in data set [2] (IC50). Further, the remaining at 0.5 h in [3] turned out to be 100%. The half-life (in general, the time in which the quantity being followed falls by half) in [4] is more than 24 min. The Drug uptake entry in data set [5] is “Not Active”.
`CNC(=O)c1cccc(-c2ccc3c(c2)N(C(=O)c2ccco2)C[C@H](C)N3C(C)=O)c1`: in the data set with MV4-11 [1], the GI50 came out at 0.77 µM. Besides, the IC50 (in general, the concentration at which inhibition is half-maximal) in data set [2] is 0.79 µM.
The like results for `CC(=O)N1c2ccc(-c3ccc(S(C)(=O)=O)cc3)cc2N(C(=O)c2ccco2)C[C@@H]1C` were, in that order, 0.4 µM and 1.6 µM.
With `CC(=O)N1c2ccc(-c3cnn(C(C)C)c3)cc2N(C(=O)C2CC2)C[C@@H]1C`, halving of growth in the data set with MV4-11 [1] (GI50) required 0.58 µM. This compound displayed a concentration for half-maximal inhibition (IC50) in [2] of 0.42 µM. In data set [3], the remaining at 0.5 h was 24%.
With `CC(=O)N1c2ccccc2N(C(=O)CC(C)C)C[C@@H]1C`, in [2], the IC50 is more than 50 µM.
Turning to `CC(=O)N1c2ccc(-c3ccccc3)cc2N(C(=O)c2ccco2)C[C@@H]1C`, in the data set with MV4-11 [1], the GI50 is 0.35 µM. This compound also showed an IC50 in data set [2] of 1.6 µM.
In [2], `CC(=O)N1c2ccccc2N(C(=O)c2ccco2)C[C@@H]1C` registered an IC50 of 14 µM.
Take `CC(=O)N1c2ccc(-c3ccc(C(=O)N4CCNCC4)cc3)cc2N(C(=O)C2CC2)C[C@@H]1C`: the GI50 in the data set on MV4-11 [1] came out at 0.12 µM. Besides, the IC50 in data set [2] is 0.38 µM. The remaining at 0.5 h in data set [3] worked out at 100%. In data set [4], this compound had a half-life of 3 min.
The like results for `COC(=O)N1c2ccc(-c3ccc(S(C)(=O)=O)cc3)cc2N(C(=O)c2ccco2)C[C@@H]1C` were, in that order, 0.32 µM, 0.65 µM, 14% and 22 min.
As for `CC(=O)N1c2ccc(-c3ccc(S(C)(=O)=O)cc3)cc2N(C(=O)OC(C)C)C[C@@H]1C`, the GI50 with MV4-11 [1] is 0.35 µM. Further, the IC50 in data set [2] worked out at 0.26 µM. In addition, in data set [3], the remaining at 0.5 h came to 99%. Further, in data set [4], the half-life was determined as 6 min.
In the data set with MV4-11 [1], `CC(=O)N1c2ccc(-c3cnn(C4COC4)c3)cc2N(C(=O)C2CC2)C[C@@H]1C` returned a GI50 of 0.44 µM. Besides, the Stability result in data set [6] is reported as “Unstable”. Also, the IC50 in data set [2] amounted to 0.37 µM. Moreover, in data set [3], the remaining at 0.5 h turned out to be 100%. The compound further returned a half-life in data set [4] of more than 24 min.
Consider `CC(=O)N1c2ccccc2N(C(=O)C2CCCC2)C[C@@H]1C`, for which the IC50 in data set [2] was 43 µM.
`CCC(=O)N1c2ccc(-c3ccc(S(C)(=O)=O)cc3)cc2N(C(=O)c2ccco2)C[C@@H]1C` gave a GI50 in the data set with MV4-11 [1] of 0.55 µM. Also, the IC50 in [2] amounted to 1.4 µM. In data set [3], the remaining at 0.5 h was determined as 11%. For the same compound, in data set [4], the half-life stood at 18 min.
With `CC(=O)N1c2ccccc2N(C(=O)c2ccccc2)C[C@@H]1C`, the IC50 in data set [2] was more than 50 µM.
`C[C@H]1CN(C(=O)c2ccco2)c2cc(-c3ccc(S(C)(=O)=O)cc3)ccc2N1C(=O)C1CC1` had a GI50 in the data set with MV4-11 [1] of 0.28 µM. The same compound yielded an IC50 in data set [2] of 0.76 µM. For the same compound, the remaining at 0.5 h in data set [3] was determined as 19%. The half-life in data set [4] was more than 24 min.
For `CC(=O)N1c2ccc(-c3ccc(N4CCS(=O)(=O)CC4)cc3)cc2N(C(=O)C2CC2)C[C@@H]1C`, the GI50 in the data set on MV4-11 [1] was 0.22 µM. In addition, the values for the IC50 in data set [2] and in [8] were 0.1 µM and 0.46 µM, respectively. Further, the remaining at 0.5 h in data set [3] came out at 95%. For the same compound, the half-life in data set [4] is more than 24 min. The compound further showed an MTD at 120 h in data set [7] of 12.5 mg/kg. Moreover, in the data set on Mus musculus, the “fold change (FC)” value was found to be 0.2. For the same compound, the inhibition in vivo at 12.5 mg/kg with MV4-11 [9] worked out at 100%. In addition, in data set [10], the “Drug uptake(free)” value was “Not Active”.
As to `CC(=O)N1c2ccc(-c3ccc(S(C)(=O)=O)cc3)cc2N(C(=O)C2CC2)C[C@@H]1C`, in the data set with MV4-11 [1], the GI50 came to 0.83 µM. The compound further registered an IC50 in data set [2] of 1.7 µM. In addition, the remaining at 0.5 h in data set [3] was 100%. The compound further gave a half-life in data set [4] of more than 24 min.
Compound `CC(=O)N1c2ccc(-c3cnn(C)c3)cc2N(C(=O)c2ccco2)C[C@@H]1C` came in with a GI50 with MV4-11 [1] of 0.21 µM. This compound also registered an IC50 in [2] of 0.38 µM.
Compound `C[C@H]1CN(C(=O)c2ccco2)c2cc(-c3ccc(S(C)(=O)=O)cc3)ccc2N1C=O` gave an IC50 in data set [2] of more than 25 µM.

The values are drawn from ChEMBL document CHEMBL4190332, “Design and Optimization of Benzopiperazines as Potent Inhibitors of BET Bromodomains” (ACS Med Chem Lett, 2017).
